Assay results from ChEMBL document CHEMBL5046323, “Discovery of Phospholipase D Inhibitors with Improved Drug-like Properties and Central Nervous System Penetrance” (ACS Med Chem Lett, 2022).
In brackets after ≈: the same amount, converted by molar mass.

Legend:
[1] = AUClast in sc dosed C57BL/6 mouse by LC-MS/MS analysis; format: ADME, organism-based; parameters: route subcutaneous, time 0 - last; conditions: in vivo
[2] = Tmax in po dosed rat; format: ADME, organism-based; conditions: in vivo
How it was run: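 Rat oral PK, average of two experiments with n = 3 rats each; formulation HPMC/Tween.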

[3] = Unbound brain-to-plasma concentration ratio in rat; format: ADME; conditions: read-out: K(p,uu,brain)
How it was run: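 Kpu,u is the ratio of free compound concentration in brain over free concentration in plasma at steady state, determined by rat infusion.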

[4] = Cmax in sc dosed C57BL/6 mouse by LC-MS/MS analysis; format: ADME, organism-based; parameters: route subcutaneous; conditions: in vivo
Cytochrome P450 2C19 = Cytochrome P450 2C19 (Homo sapiens, UniProt P33261); assay: Inhibition of CYP2C19 (unknown origin); format: ADME
Cytochrome P450 2C19, sequence (P33261 whole entry): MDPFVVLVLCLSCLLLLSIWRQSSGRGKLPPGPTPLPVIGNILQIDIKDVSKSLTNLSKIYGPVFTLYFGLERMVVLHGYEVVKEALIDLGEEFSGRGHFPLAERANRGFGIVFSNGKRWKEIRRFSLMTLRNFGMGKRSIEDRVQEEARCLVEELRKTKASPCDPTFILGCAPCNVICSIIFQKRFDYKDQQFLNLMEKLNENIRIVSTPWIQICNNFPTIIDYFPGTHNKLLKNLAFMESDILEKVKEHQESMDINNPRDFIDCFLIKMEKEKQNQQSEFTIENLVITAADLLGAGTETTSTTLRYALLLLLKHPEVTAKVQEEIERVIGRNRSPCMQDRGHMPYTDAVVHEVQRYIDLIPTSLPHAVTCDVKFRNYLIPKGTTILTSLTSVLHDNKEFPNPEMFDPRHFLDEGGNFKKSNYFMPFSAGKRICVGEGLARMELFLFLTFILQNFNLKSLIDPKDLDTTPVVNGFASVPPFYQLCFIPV

Cytochrome P450 2B6 = molecular target: T1, Cytochrome P450 2B6 (Homo sapiens, UniProt P20813); assay: Inhibition of CYP2B6 (unknown origin); format: ADME
T1 sequence (P20813 whole entry): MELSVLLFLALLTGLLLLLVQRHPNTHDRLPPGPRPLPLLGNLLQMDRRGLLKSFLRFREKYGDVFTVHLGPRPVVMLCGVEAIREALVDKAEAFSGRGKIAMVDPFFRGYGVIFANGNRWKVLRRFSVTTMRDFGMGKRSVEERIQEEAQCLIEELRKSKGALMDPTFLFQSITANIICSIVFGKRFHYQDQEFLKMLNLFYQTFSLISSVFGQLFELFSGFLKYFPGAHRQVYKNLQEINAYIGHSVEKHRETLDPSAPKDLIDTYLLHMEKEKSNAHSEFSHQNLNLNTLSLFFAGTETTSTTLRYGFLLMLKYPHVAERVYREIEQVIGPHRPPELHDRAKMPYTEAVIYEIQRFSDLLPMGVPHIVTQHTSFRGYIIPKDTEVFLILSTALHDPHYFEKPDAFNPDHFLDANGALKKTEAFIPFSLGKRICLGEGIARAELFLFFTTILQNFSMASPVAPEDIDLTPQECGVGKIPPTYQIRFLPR

[5] = Apparent permeability in dog MDCK cells with low MDR1 expression
Cytochrome P450 3A4 = Cytochrome P450 3A4 (Homo sapiens, UniProt P08684); assay: Inhibition of CYP3A4 (unknown origin); format: ADME
Cytochrome P450 3A4, sequence (P08684 whole entry): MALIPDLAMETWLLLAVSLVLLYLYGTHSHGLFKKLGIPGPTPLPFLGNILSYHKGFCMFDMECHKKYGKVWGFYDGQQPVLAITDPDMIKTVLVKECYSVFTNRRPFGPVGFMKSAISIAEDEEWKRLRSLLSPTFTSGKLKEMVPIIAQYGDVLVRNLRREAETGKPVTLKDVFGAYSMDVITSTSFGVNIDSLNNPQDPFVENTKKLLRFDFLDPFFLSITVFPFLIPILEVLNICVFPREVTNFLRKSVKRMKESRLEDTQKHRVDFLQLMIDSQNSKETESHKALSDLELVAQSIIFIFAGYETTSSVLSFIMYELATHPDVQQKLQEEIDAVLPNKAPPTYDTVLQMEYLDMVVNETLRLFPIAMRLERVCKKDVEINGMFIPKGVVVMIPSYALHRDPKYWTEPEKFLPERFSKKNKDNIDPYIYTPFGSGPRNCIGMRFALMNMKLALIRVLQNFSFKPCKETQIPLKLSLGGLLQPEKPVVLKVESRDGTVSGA

[6] = Tmax in sc dosed C57BL/6 mouse by LC-MS/MS analysis; format: ADME, organism-based; conditions: in vivo
[7] = Kinetic solubility of compound at pH 6.8; format: physicochemical; conditions: buffer, read-out: Kinetic_solubility
How it was run: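 Kinetic solubility measured at pH 6.8.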

[8] = Clearance in iv dosed rat administered as cassette dose; format: ADME, organism-based; conditions: in vivo
How it was run: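 Rat IV clearance from cassette dosing; unbound clearance calculated as CL/fu.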

[9] = Unbound brain concentration in sc dosed C57BL/6 mouse measured after 15 mins by LC-FTICR-MS analysis; format: ADME, organism-based; conditions: in vivo, 0.25 h
How it was run: (§1)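 Mice dosed subcutaneously at 10 mg/kg 15, 30 or 60 min before injection of 1-butanol-d10; tissues (liver, brain) collected 15 min after butanol injection for compound levels.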

[10] = Drug concentration in sc dosed C57BL/6 mouse liver measured after 15 mins by LC-FTICR-MS analysis; format: ADME, organism-based; conditions: read-out: Ct; how it was run: as §1
[11] = Plasma protein binding in sc dosed C57BL/6 mouse assessed as unbound fraction by LC-MS/MS analysis; format: ADME, organism-based; conditions: in vivo
Cytochrome P450 2C9 = Cytochrome P450 2C9 (Homo sapiens, UniProt P11712); assay: Inhibition of CYP2C9 (unknown origin); format: ADME
Cytochrome P450 2C9, sequence (P11712 whole entry): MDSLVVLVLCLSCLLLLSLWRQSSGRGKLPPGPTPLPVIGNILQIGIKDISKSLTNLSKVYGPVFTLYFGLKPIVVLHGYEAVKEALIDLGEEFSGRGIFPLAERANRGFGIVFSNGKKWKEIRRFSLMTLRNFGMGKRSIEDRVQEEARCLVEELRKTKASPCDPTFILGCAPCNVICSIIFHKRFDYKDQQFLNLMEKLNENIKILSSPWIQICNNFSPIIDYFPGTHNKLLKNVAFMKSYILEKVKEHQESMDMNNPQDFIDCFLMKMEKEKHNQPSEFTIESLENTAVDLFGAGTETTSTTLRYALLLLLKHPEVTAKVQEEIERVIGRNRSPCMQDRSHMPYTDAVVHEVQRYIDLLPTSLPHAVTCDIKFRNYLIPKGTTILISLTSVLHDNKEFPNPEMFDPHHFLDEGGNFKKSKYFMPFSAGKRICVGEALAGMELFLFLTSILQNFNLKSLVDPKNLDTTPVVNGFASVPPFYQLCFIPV

C[C@@H]1CN(C(=O)[C@H](C)N2CCC(n3c(=O)[nH]c4ccccc43)CC2)C[C@@H](C)N1
AUC(0-t) [1]: 7990 ng·h/mL | Tmax [2]: 3 h | Kp uu [3]: 0.8 | Cmax [4]: 2960 ng/mL | IC50 (Cytochrome P450 2C19): > 10 µM | IC50 (Cytochrome P450 2B6): > 10 µM | Papp [5]: 5.1 ×10⁻⁶ cm/s | IC50 (Cytochrome P450 3A4): > 10 µM | Tmax [6]: 0.44 h | solubility kinetic [7]: 72.6 µg/mL (≈ 188 µM) | clearance [8]: 28 mL/min/kg | Drug uptake(free) [9]: 38.1 nM | concentration at 0.25 h [10]: 4550 ng/g | Fu [11]: 17.5% | IC50 (Cytochrome P450 2C9): > 10 µM
